What all share (assay type): functional, cell-based
Experiment [1] relates to CHO. The experiment is described as follows: Dose required to inhibit cell growth was determined against CHO cell line; Not active represents IC50 >400 uM. Particulars: Cricetulus griseus. Summed up: (§1)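 Alamar Blue growth-inhibition assay. Cells ((1–5) × 10³ per well) were preincubated for 24 h, then exposed to increasing drug concentrations for 72 h at 37 °C. Alamar Blue (20%) was added and fluorescence read at ex 485 / em 590 nm. IC50 is the dose inhibiting growth by 50%. Means of ≥3 independent determinations.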

The test system of experiment [2] is HT-29. The experiment is described as follows: Dose required to inhibit cell growth was determined against HT-29 cell line of human adenocarcinoma. Put shortly:
(§2)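 Alamar Blue growth assay. (1–5) × 10^3 cells per well preincubated 24 h, then exposed to increasing drug concentrations for 72 h at 37 °C. Medium replaced with PBS containing 20% Alamar Blue, fluorescence read at 485/590 nm. IC50 is the dose inhibiting growth by 50%.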

Experiment [3] has as its system K562. The experiment is described as follows: Dose required to inhibit cell growth was determined against K562 cell line of chronic myelogenous leukemia. Particulars: Homo sapiens. Summed up: as §2
Experiment [4] relates to L1210. The experiment is described as follows: Dose required to inhibit cell growth was determined against L1210 cell line of murine lymphocytotic leukemia. Particulars: Mus musculus. Summed up: as §2
Experiment [5] has as its system MDA-MB-231. In words: Dose required to inhibit cell growth was determined against MDA-MB-231 cell line of human non-hormone dependent breast carcinoma; Not active represents IC50 >400 uM. Put shortly: as §1
In experiment [6] the test system is CHO. In words: Dose required to inhibit cell growth was determined against CHO cell line. Particulars: Cricetulus griseus. Summed up: as §2
Experiment [7] has as its system MDA-MB-231. In words: Dose required to inhibit cell growth was determined against MDA-MB-231 cell line of human non-hormone dependent breast carcinoma. Put shortly:
as §2

The test system of experiment [8] is LoVo. The experiment is described as follows: Dose to inhibit cell growth determined against LoVo cell line of human adenocarcinoma. Summed up:
as §2

The subject of experiment [9] is P388. In words: Dose required to inhibit cell growth was determined against P388D1 cell line of murine lymphocytotic leukemia. Particulars: Mus musculus. Put shortly: as §2
Experiment [10] concerns MDA-MB-231. In words: Dose required to inhibit cell growth was determined against MDA-MB-231 cell line of human non-hormone dependent breast carcinoma; NA= Not active represents IC50 >400 uM. Summed up: as §1
Experiment [11] concerns LoVo. In words: Dose required to inhibit cell growth was determined against LoVo cell line of human adenocarcinoma; NA= Not active represents IC50 >400 uM. Put shortly: as §1
The test system of experiment [12] is P388. The experiment is described as follows: Dose required to inhibit cell growth was determined against P388D1 cell line of murine lymphocytotic leukemia; NA= Not active represents IC50 >400 uM. Particulars: Mus musculus. Put shortly:
as §1

Activity calls are given as the source filed them. The rule behind the calls is not given here.

As a reminder, the IC50 is the concentration at which inhibition is half-maximal. A higher IC50 goes with a need for much substance.

Take `CCCNC(=O)Nc1ccc(C(C)CC)cc1` (stereo not given): the NA entry in experiment [1] and in experiment [5] was “inactive” each time. Further, the results for the 50% inhibitory concentration (IC50) in experiment [2], in experiment [3] and in experiment [4] were 133 µM, 106 µM and 30 µM, respectively.

Consider `Cc1ccc(NC(=O)NCCCl)cc1C`, for which the 50% inhibitory concentration (IC50) in experiment [6] amounted to 8.7 µM; in experiment [2], 5.4 µM; in experiment [3], 3.5 µM; in [4] it was 3.8 µM; in [7] it was 7.2 µM; in experiment [8], 3.5 µM. Besides, in experiment [9], the IC50 is 4.2 µM.

`O=C(NCCCl)Nc1ccc(Br)cc1`: the IC50 in experiment [6] worked out at 10 µM; in experiment [2] it was 9 µM; in [3], 4.6 µM; in experiment [4], 8.1 µM; in experiment [7], 10 µM; in [8], 11 µM. Further, the IC50 in experiment [9] worked out at 10 µM.

For `O=C(NCCCl)Nc1ccc(Cl)cc1`, the IC50 was 19 µM in experiment [6]; 14 µM in experiment [2]; 9.1 µM in experiment [3]; 9.6 µM in experiment [4]; 31 µM in experiment [7]; 23 µM in experiment [8]. Moreover, the half-inhibitory concentration (IC50) in experiment [9] came out at 11 µM.

In the case of `O=C(NCCCl)Nc1cccc2ccccc12`, the IC50 in experiment [6] came out at 106 µM; in experiment [3] it was 107 µM; in [4], 118 µM; in experiment [7], 150 µM; in [8], 150 µM; in experiment [9], 130 µM.

As for `Cc1cccc(NC(=O)NCCCl)c1C`, the NA entry in [10], in [11] and in [12] was “inactive” throughout.

As to `CC(C)(C)Cc1ccc(NC(=O)NCCCl)cc1`, the half-inhibitory concentration (IC50) is 35 µM in [6]; 36 µM in experiment [2]; 21 µM in [3]; 19 µM in [4]; 34 µM in experiment [7].

For the molecule `CCCCc1ccc(NC(=O)NCCCl)cc1`, the IC50 is 18 µM in experiment [6]; 22 µM in experiment [2]; 10 µM in experiment [3]; 12 µM in [4]; 19 µM in experiment [7]; 10 µM in [8]. Besides, in experiment [9], the half-inhibitory concentration (IC50) worked out at 10 µM.

In the case of `O=C(NCCCl)Nc1cccc(I)c1`, the IC50 in [6] stood at 35 µM; in [2] it was 24 µM; in [3], 17 µM; in [4], 27 µM; in experiment [7], 27 µM; in experiment [8], 36 µM. Besides, half-maximal inhibition in [9] (IC50) required 34 µM.

`CCCc1ccc(NC(=O)NCCCl)cc1`: the IC50 in experiment [6] was found to be 19 µM; in experiment [2], 23 µM; in experiment [3], 8.2 µM; in [4], 9 µM; in [7], 18 µM; in [8] it was 10 µM. This molecule registered a concentration for half-maximal inhibition (IC50) in experiment [9] of 11 µM.

`CCCCCCCCCCc1ccc(NC(=O)NCCCl)cc1`: the NA result in experiment [10], in experiment [11] and in experiment [12] was “inactive” each time.

`CC(Cl)CNC(=O)Nc1ccc(C(C)(C)C)cc1` (stereo not given): the IC50 in experiment [6] was 52 µM; in [2], 21 µM; in experiment [3], 23 µM; in experiment [4], 6 µM; in [7] it was 52 µM.

As to `CCCCCCCCCCCCc1ccc(NC(=O)NCCCl)cc1`, the NA entry in experiment [10], in experiment [11] and in experiment [12] was “inactive” throughout.

For the molecule `CCCNC(=O)Nc1ccc(C(C)C)cc1`, the IC50 in [6] worked out at 133 µM; in [2], 76 µM; in experiment [3], 52 µM; in experiment [4] it was 14 µM. In experiment [5], the NA entry is “inactive”.

Regarding `CCCCCCCCc1ccc(NC(=O)NCCCl)cc1`, the half-inhibitory concentration (IC50) in experiment [7] was found to be 33 µM; in experiment [8] it was 29 µM; in [9] it was 32 µM.

Consider `CCNC(=O)Nc1ccc(C(C)CC)cc1` (stereo not given), for which the NA entry in experiment [1] and in experiment [5] was “inactive” throughout. Further, the concentration for half-maximal inhibition (IC50) is 132 µM in [2], 101 µM in experiment [3] and 43 µM in experiment [4].

With `Cc1cccc(C)c1NC(=O)NCCCl`, the NA result in experiment [10], in [11] and in experiment [12] was “inactive” in each case.

As for `Cc1cc(C)c(NC(=O)NCCCl)c(C)c1`, the NA entry in experiment [10], in experiment [11] and in experiment [12] was “inactive” each time.

On to `CC(C)CCc1ccc(NC(=O)NCCCl)cc1`, for which the 50% inhibitory concentration (IC50) in [6] came out at 19 µM; in experiment [2], 33 µM; in experiment [3], 15 µM; in experiment [4] it was 14 µM; in experiment [7], 32 µM.

As for `Cc1ccc(NC(=O)NCCCl)cc1`, the half-maximal inhibitory concentration (IC50) came out at 26 µM in experiment [6]; 23 µM in experiment [2]; 16 µM in experiment [3]; 16 µM in experiment [4]; 25 µM in experiment [7]; 20 µM in [8]. The same molecule registered a concentration for half-maximal inhibition (IC50) in experiment [9] of 30 µM.

For the molecule `CCc1ccc(NC(=O)NCCCl)cc1`, the concentration for half-maximal inhibition (IC50) in experiment [6] was found to be 6.4 µM; in experiment [2], 6.4 µM; in experiment [3] it was 2.5 µM; in experiment [4] it was 2.7 µM; in experiment [7] it was 5 µM; in experiment [8], 3.2 µM. In experiment [9], it took 5.2 µM to reach half-maximal inhibition (IC50).

With `O=C(NCCCl)Nc1ccc(C2CCCCC2)cc1`, the IC50 in [6] amounted to 23 µM; in [2] it was 38 µM; in experiment [3], 18 µM; in [4] it was 16 µM; in [7], 44 µM; in experiment [8] it was 22 µM. The molecule also returned a 50% inhibitory concentration (IC50) in experiment [9] of 22 µM.

Consider `O=c1[nH]c2ccccc2c(=O)n1CCCl`, for which the NA entry in experiment [10], in experiment [11] and in experiment [12] was “inactive” each time.

On to `CCCCCCCc1ccc(NC(=O)NCCCl)cc1`, for which the half-maximal inhibitory concentration (IC50) is 22 µM in experiment [6]; 25 µM in [2]; 16 µM in experiment [3]; 13 µM in [4]; 30 µM in experiment [7]; 15 µM in experiment [8]. In addition, inhibition in experiment [9] was half-maximal at 18 µM (IC50).

With `CCCNC(=O)Nc1ccc(C(C)(C)C)cc1`, the IC50 was found to be 132 µM in experiment [6]; 35 µM in experiment [2]; 30 µM in experiment [3]; 5.4 µM in experiment [4]; 131 µM in [7].

In the case of `Cc1ccccc1NC(=O)NCCCl`, the NA result in experiment [10], in [11] and in [12] was “inactive” each time.

On to `Cc1cccc(NC(=O)NCCCl)c1`, for which the IC50 in experiment [7] was 60 µM; in experiment [8] it was 60 µM; in experiment [9], 75 µM.

As to `Cc1cc(C)cc(NC(=O)NCCCl)c1`, the 50% inhibitory concentration (IC50) stood at 24.7 µM in experiment [6]; 20 µM in [2]; 10 µM in experiment [3]; 8.8 µM in experiment [4]; 20 µM in experiment [7]; 8.8 µM in experiment [8]. 8.6 µM corresponded to half-maximal inhibition in experiment [9] (IC50).

As for `CC(C)Cc1ccc(NC(=O)NCCCl)cc1`, the IC50 in [6] stood at 23 µM; in experiment [2], 21 µM; in experiment [3], 11 µM; in experiment [4] it was 11 µM; in [7], 24 µM.

The values are drawn from ChEMBL document CHEMBL1134792, “Antimitotic antitumor agents: synthesis, structure-activity relationships, and biological characterization of N-aryl-N'-(2-chloroethyl)ureas as new selective alkylating agents” (J Med Chem, 2001).
